According to paper PMC7376976 (Bioorganic & medicinal chemistry letters, 2020):

Experiments:
[1] = target: T1, ΔFosB homodimer (Homo sapiens, UniProt P53539); type: binding
T1 sequence (P53539 1-237 isoform P53539-11): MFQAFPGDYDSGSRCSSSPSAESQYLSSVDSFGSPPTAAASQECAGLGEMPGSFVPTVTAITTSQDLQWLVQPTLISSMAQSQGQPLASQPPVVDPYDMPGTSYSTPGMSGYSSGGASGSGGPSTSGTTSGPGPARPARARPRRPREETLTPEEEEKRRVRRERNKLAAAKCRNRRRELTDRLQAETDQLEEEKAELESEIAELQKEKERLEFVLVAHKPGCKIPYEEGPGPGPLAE
Summary of the method: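 Test compound serially diluted (10 concentrations, 0–200 μM, quadruplicate). Annealed 19-mer cdk5 AP-1 duplex, TAMRA-labelled at both 5′ ends, added at 25 nM in 20 mM HEPES pH 7.5, 50 mM NaCl for 5 min. ΔFosB then added at 320 nM (as monomers) for 15 min. FP read at excitation 530 or 540 nm, emission 590 nm. Four-parameter IC50; mean ± SD of two independent days.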

[2] = target: T2, ΔFosB/JunD heterodimer (Homo sapiens, UniProt P17535+P53539); type: binding
T2 sequence (P53539 1-237 isoform P53539-11): T1 sequence (P53539 1-237 isoform P53539-11)
T2 sequence (P17535 1-347): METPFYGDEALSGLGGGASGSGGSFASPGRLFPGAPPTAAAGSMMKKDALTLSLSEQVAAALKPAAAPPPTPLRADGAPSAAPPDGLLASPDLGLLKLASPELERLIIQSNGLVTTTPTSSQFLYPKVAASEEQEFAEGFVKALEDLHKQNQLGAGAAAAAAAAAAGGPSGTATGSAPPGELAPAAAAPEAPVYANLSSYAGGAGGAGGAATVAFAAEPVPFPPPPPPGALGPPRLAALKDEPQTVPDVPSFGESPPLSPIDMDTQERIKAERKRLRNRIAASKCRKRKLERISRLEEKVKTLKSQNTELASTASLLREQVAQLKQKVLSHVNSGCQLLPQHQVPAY
Summary of the method: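 Annealed 19-mer cdk5 AP-1 duplex, TAMRA-labelled at both 5′ ends, used at 25 nM in 20 mM HEPES pH 7.5, 150 mM NaCl. Added to test compound (10 concentrations, 0–200 μM, quadruplicate) for 5 min, then ΔFosB/JunD at 280 nM (as monomers) for 15 min. FP read at excitation 530/540 nm, emission 590 nm. Oligo-only wells set 100% inhibition. Four-parameter IC50; mean ± SD of two days.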

Structure (SMILES) | activity in FP-assay against ΔFosB homodimers (in words) [1] | activity in FP-assay against ΔFosB/JunD heterodimers (in words) [2]
CCOC(=O)c1nc2c(C)cccc2c2c1CCC2 [Compound 20] | little activity even at 100 μM or higher | little activity even at 100 μM or higher
Cc1cccc2c3c(c(C(=O)O)nc12)CCC3 [Compound 21] | little activity even at 100 μM or higher | little activity even at 100 μM or higher
COc1cc(OC)c2c(C(=O)O)nc3c(OC)cccc3c2c1 [Compound 25] | lacked activity | lacked activity

Second part, the compound after the results:

activity in FP-assay against ΔFosB homodimers (in words) [1] | activity in FP-assay against ΔFosB/JunD heterodimers (in words) [2] | Structure (SMILES)
lacked significant activity | lacked significant activity | COc1cccc2c1N(C(C)=O)C(C(=O)O)C1CC=CC21 (stereo not shown) [Compound 13]
lacked significant activity | lacked significant activity | COc1cccc2c1NC(C(=O)O)C1CCCC21 (stereo not shown) [Compound 14]
